{"source": "paper PMC4115637", "about": "(Pharmacology Research & Perspectives, 2014)", "key": {"human TRPV4": {"target": "human TRPV4 (Homo sapiens, UniProt Q9HBA0)", "sequence (Q9HBA0 whole entry)": "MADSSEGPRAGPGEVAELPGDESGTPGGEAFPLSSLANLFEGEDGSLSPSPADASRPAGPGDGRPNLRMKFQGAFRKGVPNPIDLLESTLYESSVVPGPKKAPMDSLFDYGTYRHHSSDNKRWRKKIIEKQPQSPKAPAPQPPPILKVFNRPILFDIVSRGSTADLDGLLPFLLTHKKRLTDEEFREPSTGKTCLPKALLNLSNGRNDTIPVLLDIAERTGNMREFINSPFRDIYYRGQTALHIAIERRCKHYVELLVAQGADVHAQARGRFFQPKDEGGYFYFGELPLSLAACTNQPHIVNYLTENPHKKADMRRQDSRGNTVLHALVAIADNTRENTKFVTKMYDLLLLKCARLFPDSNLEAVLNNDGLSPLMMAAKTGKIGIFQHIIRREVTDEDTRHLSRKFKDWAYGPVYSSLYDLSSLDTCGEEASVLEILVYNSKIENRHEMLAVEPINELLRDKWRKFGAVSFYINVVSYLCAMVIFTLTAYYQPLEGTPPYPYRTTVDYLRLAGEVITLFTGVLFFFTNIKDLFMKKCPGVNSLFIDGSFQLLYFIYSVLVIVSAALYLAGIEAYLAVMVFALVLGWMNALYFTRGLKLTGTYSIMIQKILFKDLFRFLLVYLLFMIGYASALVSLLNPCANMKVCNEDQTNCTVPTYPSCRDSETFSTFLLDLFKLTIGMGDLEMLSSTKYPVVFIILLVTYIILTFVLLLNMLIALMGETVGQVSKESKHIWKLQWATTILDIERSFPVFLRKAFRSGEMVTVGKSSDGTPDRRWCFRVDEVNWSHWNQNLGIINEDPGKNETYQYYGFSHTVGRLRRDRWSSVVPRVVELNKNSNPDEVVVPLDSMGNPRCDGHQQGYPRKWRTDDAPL", "assay": "Calcium flux in HEK-293 cells overexpressing TRPV4", "assay_type": "cell-based", "conditions": "concentrations up to 1 mmol/L"}, "human TRPV3 [1]": {"target": "T1, human TRPV3 (Homo sapiens, UniProt Q8NET8)", "T1 sequence (Q8NET8 1-790)": "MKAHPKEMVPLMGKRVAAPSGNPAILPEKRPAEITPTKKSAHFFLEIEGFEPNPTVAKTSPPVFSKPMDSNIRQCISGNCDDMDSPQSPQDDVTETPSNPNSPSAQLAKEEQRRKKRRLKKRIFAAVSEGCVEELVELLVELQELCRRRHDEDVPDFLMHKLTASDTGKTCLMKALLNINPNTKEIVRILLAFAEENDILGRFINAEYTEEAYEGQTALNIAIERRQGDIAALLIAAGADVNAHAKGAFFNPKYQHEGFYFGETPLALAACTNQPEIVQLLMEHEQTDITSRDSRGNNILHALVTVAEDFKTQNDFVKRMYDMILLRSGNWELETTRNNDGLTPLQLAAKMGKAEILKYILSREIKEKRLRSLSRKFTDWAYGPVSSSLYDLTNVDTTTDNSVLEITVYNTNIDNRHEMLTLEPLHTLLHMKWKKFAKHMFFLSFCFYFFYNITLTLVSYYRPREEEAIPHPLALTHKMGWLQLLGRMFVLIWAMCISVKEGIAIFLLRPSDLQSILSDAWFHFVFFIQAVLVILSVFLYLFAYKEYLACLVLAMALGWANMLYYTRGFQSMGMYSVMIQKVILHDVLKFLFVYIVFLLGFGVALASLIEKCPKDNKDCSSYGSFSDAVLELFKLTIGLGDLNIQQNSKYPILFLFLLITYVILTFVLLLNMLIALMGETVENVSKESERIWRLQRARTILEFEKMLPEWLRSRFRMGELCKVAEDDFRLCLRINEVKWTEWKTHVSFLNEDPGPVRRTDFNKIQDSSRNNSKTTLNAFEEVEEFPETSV", "assay": "Whole-cell recordings in TRPV3-overexpressing HEK-293 cells", "assay_type": "cell-based", "conditions": "250 μmol/L, 500 μmol/L, 1 mmol/L; negative holding potential", "outline": "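HEK-293 cells stably overexpressing human TRPV3 were plated on concanavalin A-coated coverslips and used within 24 h. Whole-cell voltage clamp at −60 or −70 mV with 3–5 MΩ pipettes. External saline: NaCl/KCl/MgCl2/HEPES/glucose/2 mmol/L CaCl2, pH 7.4. CsCl/EGTA internal, pH 7.3. Test compound was perfused or injected, with a fresh cell for each recording. Peak versus basal inward current was compared by one-tailed paired t-test.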"}, "human TRPV3 [2]": {"target": "T1, human TRPV3", "assay": "Re-evaluation of screening hits as TRPV3 agonists", "assay_type": "cell-based", "conditions": "Table 1"}, "human TRPA1": {"target": "human TRPA1 (Homo sapiens, UniProt O75762)", "sequence (O75762 whole entry)": "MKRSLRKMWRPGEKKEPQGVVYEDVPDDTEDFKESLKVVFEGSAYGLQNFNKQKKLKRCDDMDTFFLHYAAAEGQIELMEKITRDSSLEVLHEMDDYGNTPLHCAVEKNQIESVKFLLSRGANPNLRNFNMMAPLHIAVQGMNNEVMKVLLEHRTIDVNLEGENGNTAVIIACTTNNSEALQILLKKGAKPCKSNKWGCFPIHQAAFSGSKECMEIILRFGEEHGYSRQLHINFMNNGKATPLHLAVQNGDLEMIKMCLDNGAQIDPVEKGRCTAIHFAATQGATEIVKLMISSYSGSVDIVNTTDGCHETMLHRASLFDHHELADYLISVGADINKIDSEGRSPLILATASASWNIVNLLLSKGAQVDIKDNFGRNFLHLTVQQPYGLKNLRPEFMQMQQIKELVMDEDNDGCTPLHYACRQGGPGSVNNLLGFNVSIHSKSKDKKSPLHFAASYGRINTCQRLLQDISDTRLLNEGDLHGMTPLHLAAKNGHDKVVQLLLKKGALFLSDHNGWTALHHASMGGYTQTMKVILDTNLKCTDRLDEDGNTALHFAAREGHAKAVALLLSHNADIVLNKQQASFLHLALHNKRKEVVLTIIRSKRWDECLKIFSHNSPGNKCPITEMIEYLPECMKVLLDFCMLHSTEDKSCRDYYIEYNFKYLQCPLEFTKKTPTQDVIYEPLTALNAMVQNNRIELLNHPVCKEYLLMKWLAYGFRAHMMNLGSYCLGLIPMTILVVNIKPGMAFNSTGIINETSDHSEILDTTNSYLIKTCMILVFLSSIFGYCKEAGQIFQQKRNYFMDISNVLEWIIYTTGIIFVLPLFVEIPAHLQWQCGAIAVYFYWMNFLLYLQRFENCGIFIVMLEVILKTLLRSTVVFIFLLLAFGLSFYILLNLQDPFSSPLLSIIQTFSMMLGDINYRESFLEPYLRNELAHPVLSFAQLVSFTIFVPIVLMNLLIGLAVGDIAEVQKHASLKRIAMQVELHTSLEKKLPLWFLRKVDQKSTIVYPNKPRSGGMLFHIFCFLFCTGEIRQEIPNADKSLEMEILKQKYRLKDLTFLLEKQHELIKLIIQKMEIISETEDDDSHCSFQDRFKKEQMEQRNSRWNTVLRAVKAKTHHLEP", "assay": "Calcium flux in HEK-293 cells overexpressing TRPA1", "assay_type": "cell-based", "conditions": "concentrations up to 1 mmol/L"}, "[3]": {"tested_on": "neomycin-induced hair cell loss", "conditions": "ref Coffin et al. [2010]; cited from earlier work"}, "human TRPM8": {"target": "human TRPM8 (Homo sapiens, UniProt Q7Z2W7)", "sequence (Q7Z2W7 whole entry)": "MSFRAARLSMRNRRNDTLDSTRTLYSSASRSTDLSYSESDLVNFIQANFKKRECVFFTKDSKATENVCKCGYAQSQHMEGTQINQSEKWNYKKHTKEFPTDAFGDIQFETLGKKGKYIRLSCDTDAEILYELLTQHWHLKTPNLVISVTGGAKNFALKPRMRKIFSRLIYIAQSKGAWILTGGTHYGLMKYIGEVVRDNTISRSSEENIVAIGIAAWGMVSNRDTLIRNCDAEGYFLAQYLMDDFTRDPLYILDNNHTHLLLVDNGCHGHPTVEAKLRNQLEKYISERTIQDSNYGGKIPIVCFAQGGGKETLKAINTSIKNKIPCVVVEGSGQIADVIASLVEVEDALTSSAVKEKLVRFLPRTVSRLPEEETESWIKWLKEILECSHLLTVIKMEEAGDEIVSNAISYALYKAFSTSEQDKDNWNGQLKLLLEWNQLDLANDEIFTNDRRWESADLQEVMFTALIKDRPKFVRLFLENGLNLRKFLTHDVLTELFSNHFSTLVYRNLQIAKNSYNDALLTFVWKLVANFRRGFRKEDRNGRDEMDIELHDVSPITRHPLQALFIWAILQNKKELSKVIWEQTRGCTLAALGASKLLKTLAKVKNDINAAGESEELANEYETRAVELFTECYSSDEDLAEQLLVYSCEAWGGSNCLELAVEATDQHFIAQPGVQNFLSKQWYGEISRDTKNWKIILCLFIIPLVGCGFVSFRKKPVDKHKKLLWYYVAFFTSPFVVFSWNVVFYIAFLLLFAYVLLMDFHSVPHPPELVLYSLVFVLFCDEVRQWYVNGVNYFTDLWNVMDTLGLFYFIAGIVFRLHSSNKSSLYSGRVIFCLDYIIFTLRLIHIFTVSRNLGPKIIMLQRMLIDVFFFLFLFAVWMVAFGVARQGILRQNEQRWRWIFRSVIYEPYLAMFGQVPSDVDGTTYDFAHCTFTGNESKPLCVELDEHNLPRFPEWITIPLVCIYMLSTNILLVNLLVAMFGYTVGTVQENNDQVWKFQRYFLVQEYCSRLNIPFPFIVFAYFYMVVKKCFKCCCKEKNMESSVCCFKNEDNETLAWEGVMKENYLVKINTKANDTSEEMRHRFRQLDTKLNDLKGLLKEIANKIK", "assay": "Calcium flux in HEK-293 cells overexpressing TRPM8", "assay_type": "cell-based", "conditions": "concentrations up to 1 mmol/L"}, "human TRPV3 [4]": {"target": "T1, human TRPV3", "assay": "Calcium flux in TRPV3 overexpressing HEK-293 cells", "assay_type": "cell-based", "conditions": "HEK-293 cells overexpressing TRPV3"}, "TRPV3 in HaCaT cells": {"target": "T2, TRPV3 in HaCaT cells (Homo sapiens, UniProt Q8NET8)", "T2 sequence (Q8NET8 1-790)": "T1 sequence (Q8NET8 1-790)", "assay": "Calcium flux in HaCaT cells", "assay_type": "cell-based"}, "TRPV3-R696K": {"target": "T3, TRPV3-R696K (Homo sapiens, UniProt Q8NET8, R696K)", "T3 sequence (Q8NET8 1-790 R696K)": "T1 sequence (Q8NET8 1-790) with R696K", "assay": "Calcium flux in HEK-293 cells transiently transfected with TRPV3-R696K", "assay_type": "cell-based", "conditions": "100 μmol/L carvacrol, 100 μmol/L 2-APB, 100 and 200 μmol/L drofenine"}}, "note": "Residue numbers refer to the chain shown, from its start.", "data": [{"compound": "CCN(CC)CCOC(=O)C(c1ccccc1)C1CCCCC1", "note": "(stereo not shown) [drofenine]", "values": [{"measurement": "activation of TRPV4", "setting": "human TRPV4", "value": "not observed"}, {"measurement": "inward currents", "setting": "human TRPV3 [1]", "value": "dose-dependently induced inward currents"}, {"measurement": "Comment(s): re-evaluation as TRPV3 agonist", "setting": "human TRPV3 [2]", "value": "TRPV3-selective agonist"}, {"measurement": "activation of TRPA1", "setting": "human TRPA1", "value": "not observed"}, {"measurement": "effect on neomycin-induced hair cell loss", "setting": "[3]", "value": "inhibitor of neomycin-induced hair cell loss"}, {"measurement": "activation of TRPM8", "setting": "human TRPM8", "value": "not observed"}, {"measurement": "lowest concentration with detectable change in TRPV3 activity", "setting": "human TRPV3 [4]", "value": "~30", "unit": "µmol/L"}, {"measurement": "EC50", "setting": "TRPV3 in HaCaT cells", "value": 605, "unit": "µM"}, {"measurement": "maximum change in fluorescence relative to ionomycin", "setting": "TRPV3 in HaCaT cells; HaCaT cells", "value": "~80", "unit": "%"}, {"measurement": "calcium flux in TRPV3-R696K", "setting": "TRPV3-R696K", "value": "diminished-to-no-function"}]}]}
